# Only some compounds are listed: those with a hit (about 0.88% of all), similar ones and a draw of the others.
# PKA-R2B act: activators of human PKA-R2B complex. P22694+P31323. 0.079% of 340,000 active. activation, % at 11.4 µM. PKA-R2B holoenzyme dissociation, Cy5-IP20 fluorescence polarization; R2B truncated from residue 108, S112A mutant; 0% DMSO only, 100% 113 µM cGMP;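 active = activation above a cutoff set at the mean over all compounds plus 3 SD, cut at about 18% in these data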;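 note: higher means more holoenzyme dissociation and a rise in polarization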
# CXCR6 block: CXCR6 (human) receptor inhibition. O00574. CHO-K1 PathHunter CXCR6 beta-arrestin, luminescence. inhibition, % at 20 µM. 0.36% of 360,000 active; in the data active = inhibition above about 34%, passing the limit was not always enough;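 note: antagonist mode with CXCL16 agonist at 10 nM final; 0% = 10 nM CXCL16 with DMSO and 100% = unstimulated wells without agonist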
# Target sequence (O00574 whole entry, looked up): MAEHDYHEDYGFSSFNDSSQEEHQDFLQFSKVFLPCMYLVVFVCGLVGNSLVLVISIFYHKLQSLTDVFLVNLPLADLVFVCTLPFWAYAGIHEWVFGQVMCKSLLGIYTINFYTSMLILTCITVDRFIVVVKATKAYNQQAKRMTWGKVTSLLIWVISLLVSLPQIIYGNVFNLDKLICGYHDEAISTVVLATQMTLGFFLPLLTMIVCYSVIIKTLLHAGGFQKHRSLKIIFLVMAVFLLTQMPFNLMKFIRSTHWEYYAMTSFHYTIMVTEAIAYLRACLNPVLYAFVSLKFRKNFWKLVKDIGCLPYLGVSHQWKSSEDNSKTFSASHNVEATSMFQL
# APJ antagonist: blocks the human apelin receptor APJ | P35414 | CHO-K1 APJ beta-arrestin complementation, luminescence | inhibition, % at 20 µM | 0.32% of 330,000 active;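 active = inhibition above about 40% at 20 µM, limit read from the data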;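 note: cells challenged with 10 nM apelin-13 agonist together with compound; plate controls were apelin-13 plus DMSO wells for no effect and DMSO wells lacking apelin-13 for full effect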
# APJ agonist: activates the human apelin receptor APJ; P35414; CHO-K1 APJ PathHunter beta-arrestin, luminescence; 0% DMSO wells, 100% apelin; activation, % at 20 µM; 0.11% of 330,000 active; AID 2520;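 active = activation more than six SD over the plate average, tested at 20 µM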;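 note: 0% = DMSO alone and 100% = apelin-13 at 10 nM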
#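 Assay system: CHO-K1 cells stably expressing ProLink-tagged human APJ and arrestin–beta-gal acceptor. Compound dosing: 20 µM single point, 1% DMSO. Times: 16-18 h seeding, 90 min dark compound exposure, 60 min detection. Detection: beta-gal luminescence. Evaluation: APJ–arrestin association signal. Controls: negative DMSO alone, positive Apelin-13 at 10 nM.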
# CCR6 antag: CCR6 (human) receptor antagonism; P51684; CHO-K1 CCR6 PathHunter beta-arrestin, luminescence, CCL20-stimulated; inhibition, % at 20 µM; 0.49% of 340,000 active;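 active = compounds whose inhibition of the agonist-driven luminescence signal at 20 µM reaches about 50%, limit read from the data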;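 note: cells stimulated with CCL20 at 14 nM final; plate controls were DMSO with CCL20 for no effect and DMSO without agonist for full effect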
# Target sequence (P51684 whole entry, looked up): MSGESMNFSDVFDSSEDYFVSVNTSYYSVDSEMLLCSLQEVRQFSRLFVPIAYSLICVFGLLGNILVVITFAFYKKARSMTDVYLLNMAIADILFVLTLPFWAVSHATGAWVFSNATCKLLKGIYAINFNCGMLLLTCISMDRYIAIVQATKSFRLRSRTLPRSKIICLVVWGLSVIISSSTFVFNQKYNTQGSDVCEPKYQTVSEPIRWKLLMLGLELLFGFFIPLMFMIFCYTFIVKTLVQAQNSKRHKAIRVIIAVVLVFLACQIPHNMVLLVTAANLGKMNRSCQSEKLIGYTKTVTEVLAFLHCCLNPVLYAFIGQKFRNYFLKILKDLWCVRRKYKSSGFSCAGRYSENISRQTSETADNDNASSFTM
# PKA-R1A activ: activates the PKA-R1A holoenzyme complex | PKA-R1A dissociation, Cy5-IP20 fluorescence polarization; scaled: DMSO 0%, 113 µM cGMP 100% | 0.083% of 340,000 active | activation, % at 11.4 µM | AID 504707 | P00514+P68181;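 active = percent activation above the mean of all tested compounds plus 3 SD, cut at about 19% in these data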;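 note: higher means more PKAc released from R1A so a rise in polarization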
# CXCR6 antag conf: confirmation of human CXCR6 receptor antagonists | shares compounds with CXCR6 block | CHO-K1 CXCR6 PathHunter beta-arrestin, luminescence | inhibition, % at 20 µM | 65% of 700 active;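 active = mean inhibition over four retests above 40%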;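 note: receptor stimulated with 10 nM CXCL16 agonist; beta-galactosidase fragment complementation upon beta-arrestin recruitment to receptor; plate controls were CXCL16 plus DMSO for no effect and DMSO without CXCL16 for full effect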
# * hit, by the source's call; · = no result given.
SMILES,PKA-R2B act,CXCR6 block,APJ antagonist,APJ agonist,CCR6 antag,PKA-R1A activ,CXCR6 antag conf
COc1ccc(-c2csc(N3C(=O)CNC3=S)n2)cc1,9.8,42.9*,·,·,60.2*,7.9,23.8
CC(Oc1cccc(Br)c1)C(=O)NNC(=O)c1ccccn1 (stereo not given),-2.7,52.1*,14.9,-4.1,48.1,-6.6,55.9*
CCOc1ccc(CN2CCN(Cc3cn(CC)nc3C)CC2CCO)cc1 (stereo not given),-6.8,47.4*,11.3,-3.0,-10.2,1.3,1.9
CC(OC(=O)c1nc(-c2ccccc2)n(-c2ccccc2)n1)C(=O)Nc1cc(Cl)cc(Cl)c1 (stereo not given),-7.0,47.1*,1.2,-1.2,8.8,-2.8,13.4
CCOc1ccc(Br)cc1S(=O)(=O)Nc1ccccc1N1CCOCC1,-11.8,12.8,12.4,-1.9,10.5,-1.3,·
O=C(NCc1ccco1)c1nc2ccccc2s1,5.4,40.7*,4.8,-4.2,6.0,-3.7,11.1
CCCCc1c(Cc2ccccc2)ncn1CCc1ccccc1OC,·,38.4*,·,·,·,·,2.6
Cc1cc(C)cc(NC(=O)C(NCC2CCCO2)c2ccccc2)c1 (stereo not given),-3.0,60.2*,-14.7,-3.3,7.9,10.0,10.3
O=C(O)CC(NC(=O)CCc1ccccc1)c1ccc(Cl)cc1 (stereo not given),-3.5,-4.0,-6.9,1.5,5.3,-3.1,·
O=C(CSCc1ccccc1)N1CCN(c2ccc(F)cc2)CC1,-13.2,-0.4,0.2,-2.7,2.1,-8.9,·
Nc1ccn([C@@H]2O[C@H](C(=O)Nc3ccc(Oc4ccccc4)nc3)[C@@H](O)[C@H]2O)c(=O)n1,·,4.7,·,·,·,·,·
CC(=O)OCCNc1cc(Sc2nc3ccccc3[nH]2)c2nonc2c1[N+](=O)[O-],9.0,96.0*,·,·,103.0*,-8.6,104.9*
CCCOc1ccc(/C=C2\SC(=S)N(CC3CCCO3)C2=O)cc1 (stereo not given),7.0,6.6,-7.8,1.0,12.3,-7.6,·
Cc1ccc(C(=O)C2Oc3ccccc3C3CC(c4ccc(C)cc4)=NN23)cc1 (stereo not given),-8.8,2.5,5.2,3.8,12.2,-1.4,·
C=CCN(C(=O)CSC1=NC(=O)CN1C(C)=O)c1nc(C)c(-c2ccccc2)s1,-0.9,40.4*,20.0,-3.3,41.2,-3.3,13.4
COc1cccc(C(C(=O)NC(C)(C)C)N(C(=O)CCC(=O)Nc2cc(C)on2)C(C)C)c1OC (stereo not given),2.8,46.9*,3.8,-2.5,-5.7,-12.9,7.3
NC[C@H](Cc1ccccc1)NCCCCC1CCCCC1,-1.0,-5.3,8.3,-5.1,-0.5,-7.3,·
CC(O)CN(CC(C)O)c1ccc2c(c1)Cc1cc([N+](=O)[O-])ccc1-2 (stereo not given),-5.8,37.9*,·,·,55.4*,9.4,41.3*
Cc1nc2ccc(NC(=O)Cc3ccccc3F)cc2s1,-15.9,-0.2,1.2,-7.1,2.0,2.9,·
Cc1ccc2cccc(OC(=O)/C=C\c3ccccc3)c2n1,0.5,43.0*,17.7,-0.4,26.8,5.2,39.1
COc1cc([N+](=O)[O-])cc(/C=C2/SC(=S)N(Cc3ccccc3)C2=O)c1O,-6.6,39.2,·,·,44.6,-11.3,·
O=C(O)c1ccc2cccc(O)c2n1,·,-4.6,-12.7,6.4,-12.1,·,·
O=C(CCC1CCCN(C(=O)c2cc3ccccc3o2)C1)NCc1ccc(F)c(F)c1 (stereo not given),5.1,-13.5,·,·,11.7,-10.4,·
CC(=O)Nc1cccc(-c2ccnc3c2CC(C(=O)NCc2cccs2)O3)c1 (stereo not given),·,-2.6,·,·,·,·,·
CC(N)c1csc(Nc2ncccn2)n1 (stereo not given),·,7.4,·,·,·,·,·
SMILES,PKA-R2B act,CXCR6 block,APJ antagonist,APJ agonist,CCR6 antag,PKA-R1A activ,CXCR6 antag conf
O=[N+]([O-])c1c(NCCCO)cc(Sc2ccc(Cl)cc2)c2nonc12,-0.8,76.6*,·,·,98.5*,-7.6,95.8*
O=C(O)c1ccc(/C=C2/SC(=S)N(Cc3ccccc3)C2=O)cc1,8.7,11.0,·,·,-5.1,-12.2,·
COCCN1C(=O)CCC1(C)c1nnnn1Cc1ccccc1 (stereo not given),·,-7.2,·,·,·,·,·
Cc1ccc2c(c1)cc1c(=O)n(CC(=O)NCCCc3ccccc3)nc(C)n12,-1.8,6.5,8.2,-7.5,1.9,-1.4,·
COc1ccc(CC(=O)N2N=C(c3ccncc3)CC2(O)C(F)(F)F)cc1 (stereo not given),-4.9,1.3,5.4,-5.0,4.2,0.6,·
O=C(NCc1cccnc1)/C(=C\c1ccc(-c2cccc(Cl)c2)o1)S(=O)(=O)c1ccccc1,-13.4,33.4*,·,·,37.8,4.9,40.6*
CCCC(=O)OCCNc1cc(SCCC(=O)OC)c2nonc2c1[N+](=O)[O-],-9.9,49.8*,20.0,-4.4,62.2*,4.0,63.1*
CCCC/C=C1/CCC(CN(C)C)C1=O (stereo not given),-3.1,34.1*,·,·,51.8*,3.6,48.2*
Cc1cccc(NS(=O)(=O)c2cccc(C(=O)N3CCCC(C(F)(F)F)C3)c2)c1 (stereo not given),-7.2,1.6,20.2,2.6,-3.6,-14.0,·
Cc1cc(N(CCO)CCO)nc(-n2nc(C)cc2C)n1,-1.4,-0.4,1.0,0.8,-12.9,-2.0,·
O/N=C1/CCCCC1c1ccccn1 (stereo not given),5.0,57.2*,5.8,6.1,15.9,-0.7,-3.4
CC1C(=O)N(Cc2cn(Cc3ccco3)nn2)CCS(=O)(=O)N1Cc1ccc(-c2ccc(Cl)c(Cl)c2)cc1 (stereo not given),-9.9,67.1*,·,·,·,-1.4,-15.9
CCOC(=O)c1cc([N+](=O)[O-])c([N+](=O)[O-])cc1NC(C)=O,9.7,67.4*,·,·,·,0.7,63.9*
CC1=CC(=O)C(C(C)C)=C/C1=N/OC(=O)c1cccc([N+](=O)[O-])c1,-5.1,9.8,-1.2,-2.5,6.7,0.6,·
c1ccc(-c2nc(NCc3ccco3)c3ccccc3n2)nc1,-15.8,42.8*,35.1,-9.9,52.9*,-10.1,32.1
Nc1ccc(C(=O)NC23CC4CC(CC(C4)C2)C3)cc1,0.7,-3.0,15.5,-1.7,-3.7,3.1,·
CN(C)CC1CCC/C(=C/c2ccc(Cl)cc2)C1=O (stereo not given),4.8,34.8,·,·,48.5,1.8,·
COc1cccc(/C=C2/CCC(CN(C)C)C2=O)c1 (stereo not given),-1.6,71.2*,·,·,91.8*,0.1,53.7*

# Bioassay records (PubChem BioAssay)
